The target in experiment [1] is T1, 5-hydroxytryptamine receptor 3A (Homo sapiens, UniProt P46098).
T1 sequence (P46098 whole entry): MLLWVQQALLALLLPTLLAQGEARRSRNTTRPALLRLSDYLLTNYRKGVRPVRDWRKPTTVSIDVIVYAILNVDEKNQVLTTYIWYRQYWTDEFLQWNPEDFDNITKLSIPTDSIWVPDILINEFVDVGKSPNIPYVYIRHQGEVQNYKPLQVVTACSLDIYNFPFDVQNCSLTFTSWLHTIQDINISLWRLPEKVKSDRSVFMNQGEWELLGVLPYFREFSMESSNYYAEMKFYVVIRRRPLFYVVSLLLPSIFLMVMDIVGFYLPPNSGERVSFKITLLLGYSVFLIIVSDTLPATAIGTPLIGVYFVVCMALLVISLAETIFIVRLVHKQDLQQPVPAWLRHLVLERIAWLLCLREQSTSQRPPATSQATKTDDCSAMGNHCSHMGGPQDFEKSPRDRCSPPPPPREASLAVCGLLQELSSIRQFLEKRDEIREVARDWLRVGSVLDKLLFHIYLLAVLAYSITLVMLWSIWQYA
In words: Displacement of [3H]BRL-43694 from human 5HT3 receptor expressed in HEK293 cells by liquid scintillation counting. The format is cell-based. In short, it runs like this: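 HEK-293 membranes expressing human 5-HT3 were incubated with 0.5 nmol/L [3H]BRL-43694 (final) for 60 min at 25 °C. Buffer: 50 mM Tris-HCl, 5 mM MgCl2, 1 mM EDTA, pH 7.5. Compound came from 270 μmol/L DMSO stock, diluted in buffer. Filtration was through GF/B presoaked in 0.5% polyethyleneimine, with two cold Tris washes. Run in duplicate or triplicate; percent inhibition calculated.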
A general note: Displacement assays read how much labelled ligand stays bound in the presence of the test substance.

The target of experiment [2] is T2, 5-hydroxytryptamine receptor 1A (Homo sapiens, UniProt P08908).
T2 sequence (P08908 whole entry): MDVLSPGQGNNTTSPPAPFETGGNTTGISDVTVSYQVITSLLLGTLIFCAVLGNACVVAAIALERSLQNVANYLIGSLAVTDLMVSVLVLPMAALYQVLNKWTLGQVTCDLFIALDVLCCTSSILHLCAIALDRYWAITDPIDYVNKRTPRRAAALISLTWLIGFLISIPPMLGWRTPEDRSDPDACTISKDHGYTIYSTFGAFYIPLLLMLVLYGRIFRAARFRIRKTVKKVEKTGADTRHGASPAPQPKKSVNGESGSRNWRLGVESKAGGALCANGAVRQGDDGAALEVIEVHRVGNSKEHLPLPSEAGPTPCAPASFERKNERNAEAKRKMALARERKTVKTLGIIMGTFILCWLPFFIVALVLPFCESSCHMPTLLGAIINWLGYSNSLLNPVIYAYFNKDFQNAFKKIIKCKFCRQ
Description: Displacement of [3H]8-OH-DPAT from human 5HT1A receptor expressed in CHO cells by liquid scintillation counting. Format: cell-based. In short, it runs like this:
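CHO-cell membranes with human 5-HT1A were incubated with 0.25 nmol/L [3H]8-OH-DPAT (final) for 60 min at 27 °C. Buffer: 50 mM Tris-HCl, 10 mM MgSO4, 0.5 mM EDTA, 0.1% ascorbic acid, pH 7.4. Compound came from 270 μmol/L DMSO stock, diluted in buffer. Filtration was through GF/C presoaked in 0.3% polyethyleneimine, with two cold Tris washes. Run in duplicate or triplicate; percent inhibition of binding calculated.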

From ChEMBL document CHEMBL1275331, “Discovery of a novel 5-HT(3) antagonist/5-HT(1A) agonist 3-amino-5,6,7,8-tetrahydro-2-{4-[4-(quinolin-2-yl)piperazin-1-yl]butyl}quinazolin-4(3H)-one (TZB-30878) as an orally bioavailable agent for irritable bowel syndrome” (J Med Chem, 2010) come the findings set out here.

`Nn1c(CCCCN2CCN(c3ccc4ccccc4n3)CC2)nc2c(Cl)cccc2c1=O`: the IC50 in experiment [1] was 83.1 nM; in experiment [2], less than 10 nM.

For `Nn1c(CCCCN2CCN(c3ccc4ccccc4n3)CC2)nc2c(c1=O)CCCCC2`, the values for the concentration for half-maximal inhibition (IC50) in experiment [1] and in experiment [2] were 84.8 nM and less than 10 nM, respectively.

Take `Nn1c(SCCCN2CCN(c3ccc4ccccc4n3)CC2)nc2sc3c(c2c1=O)CCCC3`: the results for the concentration for half-maximal inhibition (IC50) in experiment [1] and in experiment [2] were 41.4 nM and less than 10 nM, respectively.

On to `Cc1sc2nc(SCCCN3CCN(c4ccccn4)CC3)n(N)c(=O)c2c1C`, for which the half-maximal inhibitory concentration (IC50) in experiment [1] is greater than 100 nM; in experiment [2], 4.2 nM.

In the case of `Nn1c(CCCCCN2CCN(c3ccc4ccccc4n3)CC2)nc2c(c1=O)CCCC2`, the IC50 in experiment [1] is greater than 100 nM; in experiment [2] it was 7.6 nM.

Regarding `Cc1sc2nc(SCCCN3CCN(c4ccc5c(n4)CCCC5)CC3)n(N)c(=O)c2c1C`, the IC50 in experiment [1] is greater than 100 nM; in experiment [2], 6.1 nM.

`Nn1c(CCCN2CCN(c3ccc4ccccc4n3)CC2)nc2c(c1=O)CCCC2`: the IC50 in experiment [1] was greater than 100 nM; in experiment [2] it was 90.4 nM.

For `Cc1c(N2CCN(CCCCc3nc4c(c(=O)n3N)CCCC4)CC2)nc2ccccc2c1C`, the concentration for half-maximal inhibition (IC50) in experiment [1] was greater than 100 nM; in experiment [2] it was 64.6 nM.

Regarding `Nn1c(CCCCN2CCN(c3nc4ccccc4c4c3CCCC4)CC2)nc2c(c1=O)CCCC2`, the IC50 in experiment [1] and in experiment [2] was greater than 100 nM each time.

On to `Cc1cccc2nc(CCCCN3CCN(c4ccc5ccccc5n4)CC3)n(N)c(=O)c12`, for which the IC50 in experiment [1] was greater than 100 nM; in experiment [2], 13.5 nM.

On to `CC1CCc2c(nc(CCCCN3CCN(c4ccc5ccccc5n4)CC3)n(N)c2=O)C1` (centres undefined), for which the IC50 in experiment [1] was 97.9 nM; in experiment [2] it was less than 10 nM.

As for `Cc1sc2nc(CCCCN3CCN(c4ccc5ccccc5n4)CC3)n(N)c(=O)c2c1C`, the 50% inhibitory concentration (IC50) is 26.7 nM in experiment [1] and less than 10 nM in experiment [2].

Regarding `O=c1[nH]c(SCCCN2CCN(c3ccc4ccccc4n3)CC2)nc2sc3c(c12)CCCC3`, the half-maximal inhibitory concentration (IC50) in experiment [1] was 44.2 nM; in experiment [2] it was greater than 100 nM.

Turning to `Nn1c(CCCCN2CCN(c3ccc4ccc(O)cc4n3)CC2)nc2c(c1=O)CCCC2`, the values for the IC50 in experiment [1] and in experiment [2] were 55.2 nM and 46.6 nM, respectively.

Turning to `Cc1sc2nc(SCCCN3CCN(c4nc5ccccc5nc4-c4ccccc4)CC3)n(N)c(=O)c2c1C`, the IC50 in experiment [1] and in experiment [2] was greater than 100 nM throughout.

On to `Nn1c(CCCCN2CCN(c3ccc4ccccc4n3)CC2)nc2cccc(Cl)c2c1=O`, for which the IC50 in experiment [1] is greater than 100 nM; in experiment [2], less than 10 nM.

With `Cc1sc2nc(SCCCN3CCN(c4nc5ccccc5c5ccccc45)CC3)n(N)c(=O)c2c1C`, the IC50 is greater than 100 nM in experiment [1] and 55.4 nM in experiment [2].

As to `Cc1ccc2nc(CCCCN3CCN(c4ccc5ccccc5n4)CC3)n(N)c(=O)c2c1`, the IC50 is 45.6 nM in experiment [1] and less than 10 nM in experiment [2].

As to `Nn1c(CCCCN2CCN(c3ccc4ccccc4n3)CC2)nc2cc(F)ccc2c1=O`, the IC50 in experiment [1] is greater than 100 nM; in experiment [2] it was less than 10 nM.

For `Nn1c(CCCCN2CCN(c3ccc4ccccc4n3)CC2)nc2c(c1=O)CCC2`, the IC50 was 62.1 nM in experiment [1] and less than 1 nM in experiment [2].

As to `Nn1c(CCCCN2CCN(c3ccc4ccccc4n3)CC2)nc2cc(Cl)ccc2c1=O`, the half-maximal inhibitory concentration (IC50) in experiment [1] is greater than 100 nM; in experiment [2], 18 nM.

For the compound `Nn1c(CCCCN2CCN(c3ccc4ccccc4n3)CC2)nc2ccc(F)cc2c1=O`, the values for the IC50 in experiment [1] and in experiment [2] were 99.4 nM and less than 10 nM, respectively.

Turning to `Cc1cccc2c(=O)n(N)c(CCCCN3CCN(c4ccc5ccccc5n4)CC3)nc12`, the IC50 is 15.6 nM in experiment [1] and less than 10 nM in experiment [2].

In the case of `Nn1c(CN2CCN(c3ccc4ccccc4n3)CC2)nc2c(c1=O)CCCC2`, the figures for the IC50 in experiment [1] and in experiment [2] were 86.6 nM and greater than 100 nM, respectively.

Turning to `Nn1c(SCCCN2CCN(c3ccc4ccccc4n3)CC2)nc2cc([N+](=O)[O-])ccc2c1=O`, the IC50 is greater than 100 nM in experiment [1] and 1.3 nM in experiment [2].

Take `Nn1c(CCCCN2CCN(c3ccc4ccccc4n3)CC2)nc2ccc(Cl)cc2c1=O`: the 50% inhibitory concentration (IC50) is greater than 100 nM in experiment [1] and less than 10 nM in experiment [2].

Regarding `Cc1sc2nc(SCCCN3CCN(c4nc5ccccc5s4)CC3)n(N)c(=O)c2c1C`, the results for the IC50 in experiment [1] and in experiment [2] were 87.6 nM and 66.6 nM, respectively.

On to `O=c1[nH]c(CCCCN2CCN(c3ccc4ccccc4n3)CC2)nc2c1CCCC2`, for which the values for the IC50 in experiment [1] and in experiment [2] were 24.6 nM and 6.2 nM, respectively.

As to `Nn1c(CCCCN2CCN(c3nc4ccccc4c4c3CCC4)CC2)nc2c(c1=O)CCCC2`, the IC50 in experiment [1] is greater than 100 nM; in experiment [2] it was 62.3 nM.

As to `Nn1c(CCCCN2CCN(c3ccc4cc(O)ccc4n3)CC2)nc2c(c1=O)CCCC2`, the concentration for half-maximal inhibition (IC50) in experiment [1] is greater than 100 nM; in experiment [2], 59.3 nM.

Take `Nn1c(CCN2CCN(c3ccc4ccccc4n3)CC2)nc2c(c1=O)CCCC2`: the half-maximal inhibitory concentration (IC50) in experiment [1] and in experiment [2] was greater than 100 nM each time.

Take `Cc1sc2nc(SCCCN3CCN(c4cc(C)c5ccccc5n4)CC3)n(N)c(=O)c2c1C`: the figures for the concentration for half-maximal inhibition (IC50) in experiment [1] and in experiment [2] were 50.5 nM and 4.3 nM, respectively.

For the compound `CC1CCc2nc(CCCCN3CCN(c4ccc5ccccc5n4)CC3)n(N)c(=O)c2C1` (centres undefined), the half-maximal inhibitory concentration (IC50) in experiment [1] is 48.3 nM; in experiment [2] it was less than 10 nM.

On to `Nn1c(CCCCN2CCN(c3nc4ccccc4cc3O)CC2)nc2c(c1=O)CCCC2`, for which the half-inhibitory concentration (IC50) was found to be 52.6 nM in experiment [1] and 96.4 nM in experiment [2].

Take `Cc1sc2nc(SCCCN3CCN(c4ccc5ccccc5n4)CC3)[nH]c(=O)c2c1C`: the IC50 in experiment [1] and in experiment [2] was greater than 100 nM throughout.

Regarding `Nn1c(CCCCN2CCN(c3ccc4ccccc4n3)CC2)nc2c(c1=O)CC(O)CC2` (centres undefined), the concentration for half-maximal inhibition (IC50) in experiment [1] was 46.5 nM; in experiment [2], less than 10 nM.

Turning to `Nn1c(SCCCN2CCN(c3ccc4ccccc4n3)CC2)nc2ccccc2c1=O`, the results for the half-maximal inhibitory concentration (IC50) in experiment [1] and in experiment [2] were 69.9 nM and 24.4 nM, respectively.

With `Cc1cc2ccccc2nc1N1CCN(CCCCc2nc3c(c(=O)n2N)CCCC3)CC1`, the 50% inhibitory concentration (IC50) is greater than 100 nM in experiment [1] and 96 nM in experiment [2].

For the compound `Nn1c(SCCCN2CCN(c3ccc4ccccc4n3)CC2)nc2cccnc2c1=O`, the IC50 was 61 nM in experiment [1] and less than 1 nM in experiment [2].

As to `Nn1c(SCCCN2CCN(c3ccc4ccccc4n3)CC2)nc2ncccc2c1=O`, the IC50 in experiment [1] is 64.8 nM; in experiment [2] it was less than 1 nM.

As for `Nn1c(CCCCN2CCN(c3ccc4ccccc4n3)CC2)nc2cccc(F)c2c1=O`, the 50% inhibitory concentration (IC50) in experiment [1] was 50.6 nM; in experiment [2], less than 10 nM.

In the case of `Nn1c(SCCCN2CCN(c3ccc4ccccc4n3)CC2)nc2sc3c(c2c1=O)CCNC3`, the figures for the IC50 in experiment [1] and in experiment [2] were 100 nM and 5.2 nM, respectively.

The IC50 is the point on the concentration scale where inhibition reaches its midpoint.
